Tests used:
Assay type in all cases: functional, cell-based
[1] = test system: K562; test: In vitro cytotoxic activity required to inhibit human chronic myelogenous leukemia K-562 cell line
Summary of the method: (§1)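 Alamar Blue viability assay. (1-5) × 10³ cells were seeded in RPMI 1640 with 10% bovine calf serum and preincubated 24 h. Increasing drug concentrations from DMSO stocks were added (final DMSO 0.5%) and cells incubated 72 h at 37 °C. Fluorescence read at ex 485/em 590 nm. IC50 is the dose inhibiting growth by 50%, mean of at least three independent determinations.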

[2] = test system: B16; test: In vitro cytotoxic activity required to inhibit murine melanoma B16 cell line; settings: Mus musculus; summary of the method: as §1
[3] = test system: MCF7; test: In vitro cytotoxic activity required to inhibit human estrogen-sensitive breast adenocarcinoma MCF-7 cell line; summary of the method: as §1
[4] = test system: HT-29; test: In vitro cytotoxic activity required to inhibit human colon adenocarcinoma HT-29 cell line; summary of the method: as §1
[5] = test system: T-24; test: In vitro cytotoxic activity required to inhibit human bladder carcinoma T24 cell line; summary of the method: as §1
[6] = test system: L1210; test: In vitro cytotoxic activity required to inhibit murine lymphocytotic leukemia L1210 cell line; settings: Mus musculus; summary of the method: as §1
[7] = test system: CHO; test: Cytotoxic activity on wild type CHO10001 cell line expressing mutated tubulin; settings: Cricetulus griseus; summary of the method: as §1
[8] = test system: CHO-VV 3-2; test: Cytotoxic activity on colchicine-resistant CHO-VV 3-2 cell line expressing mutated tubulin; settings: Cricetulus griseus; summary of the method: as §1
[9] = test system: CHO-TAX 5-6; test: Cytotoxic activity on paclitaxel-resistant CHO-TAX 5-6 cell line expressing mutated tubulin; settings: Cricetulus griseus; summary of the method: as §1

Row | SMILES | IC50 [1] [µM] | IC50 [2] [µM] | IC50 [3] [µM] | IC50 [4] [µM] | IC50 [5] [µM] | IC50 [6] [µM] | IC50 [7] [µM] | IC50 [8] [µM] | IC50 [9] [µM]
1 | CCC(C)c1ccc(NC(=O)N[C@@H](CC)CCl)cc1 (some centres undefined) | 27 | 27 | 51 | 28 | 38 | 12 | – | – | –
2 | CC(C)c1ccc(NC(=O)N[C@H](C)CCl)cc1 | 0.9 | 2.3 | 2.9 | 1 | 1.9 | 0.9 | – | – | –
3 | CC[C@@H](CCl)NC(=O)Nc1ccc(I)cc1 | 63 | 89 | 80 | 79 | 67 | 90 | – | – | –
4 | O=C(NCCCl)Nc1ccc(I)cc1 | 6.2 | 16 | 23 | 6 | 12 | 3.6 | 15 | 23 | 6.1
5 | CCC(C)c1ccc(NC(=O)N[C@H](C)CCl)cc1 (some centres undefined) | 2 | 4.2 | 4.8 | 1.9 | 3.4 | 1.7 | – | – | –
6 | CC[C@H](CCl)NC(=O)Nc1ccc(C(C)C)cc1 | 19 | 33 | 55 | 28 | 32 | 14 | – | – | –
7 | C[C@@H](CCl)NC(=O)Nc1ccc2c(c1)CCC2 | 91 | > 100 | > 100 | > 100 | 92 | 41 | – | – | –
8 | CC(C)c1ccc(NC(=O)NCCCl)cc1 | 1.9 | 4.7 | 4.7 | 2.3 | 3.6 | 2 | – | – | –
9 | C[C@@H](CCl)NC(=O)Nc1ccc2ccccc2c1 | 63 | > 100 | > 100 | 86 | 71 | 20 | – | – | –
10 | CCC(C)c1ccc(NC(=O)NCCCl)cc1 (centres undefined) | 2 | 5 | 5.2 | 1.8 | 3.7 | 2 | – | – | –
11 | CCC(C)c1ccc(NC(=O)N[C@@H](C)CCl)cc1 (some centres undefined) | 34 | 33 | 63 | 39 | 35 | 18 | – | – | –
12 | C[C@H](CCl)NC(=O)Nc1ccc2ccccc2c1 | 2.3 | 4.5 | 6 | 2.3 | 4 | 1.7 | – | – | –
13 | C[C@H](CCl)NC(=O)Nc1ccc(I)cc1 | 1 | 2.1 | 3.2 | 1.3 | 1.8 | 0.8 | 2.3 | 4.7 | 0.7
14 | C[C@@H](CCl)NC(=O)Nc1ccc2c(c1)Cc1ccccc1-2 | 19 | 30 | 29 | 28 | 27 | 17 | – | – | –
15 | CC[C@H](CCl)NC(=O)Nc1ccc(C(C)(C)C)cc1 | 28 | 27 | 52 | 25 | 28 | 17 | – | – | –
16 | CC(C)(C)c1ccc(NC(=O)NCCCl)cc1 | 3.6 | 8 | 11 | 4 | 6.3 | 3.3 | 7.6 | 13 | 3.1
17 | CC(C)c1ccc(NC(=O)N[C@@H](C)CCl)cc1 | 33 | 46 | > 100 | 65 | 54 | 28 | – | – | –
18 | C[C@@H](CCl)NC(=O)Nc1ccc(I)cc1 | 43 | 93 | 93 | 76 | 59 | 47 | 58 | 51 | 54
19 | C[C@H](CCl)NC(=O)Nc1ccc2c(c1)CCC2 | 5 | 11 | 11 | 6.4 | 7.4 | 4.2 | – | – | –
20 | C[C@H](CCl)NC(=O)Nc1ccc2c(c1)Cc1ccccc1-2 | 5.1 | 9.3 | 10 | 6.6 | 7.4 | 4.2 | – | – | –
21 | CCC(C)c1ccc(NC(=O)N[C@H](CC)CCl)cc1 (some centres undefined) | 19 | 20 | 38 | 20 | 28 | 11 | – | – | –
22 | CC[C@@H](CCl)NC(=O)Nc1ccc(C(C)(C)C)cc1 | 26 | 27 | 60 | 24 | 29 | 17 | – | – | –
23 | CC[C@H](CCl)NC(=O)Nc1ccc(I)cc1 | 31 | 49 | 52 | 34 | 46 | 87 | – | – | –
24 | O=C(NCCCl)Nc1ccc2ccccc2c1 | 2.5 | 6.3 | 7.3 | 2.6 | – | 2.9 | – | – | –
25 | C[C@@H](CCl)NC(=O)Nc1ccc(C(C)(C)C)cc1 | 47 | 35 | 84 | 48 | 41 | 12 | 56 | 53 | 53
26 | C[C@H](CCl)NC(=O)Nc1ccc(C(C)(C)C)cc1 | 3.8 | 8.5 | 10 | 3.9 | 7 | 3.4 | 8.1 | 15 | 3.6
27 | CC[C@@H](CCl)NC(=O)Nc1ccc(C(C)C)cc1 | 28 | 46 | 72 | 51 | 57 | 24 | – | – | –

Source: ChEMBL document CHEMBL1145895, “A new generation of N-aryl-N'-(1-alkyl-2-chloroethyl)ureas as microtubule disrupters: synthesis, antiproliferative activity, and beta-tubulin alkylation kinetics” (J Med Chem, 2003)
